Experimental data from ChEMBL document CHEMBL1142516, “Design, synthesis, and structure-affinity relationships of novel series of sialosides as CD22-specific inhibitors” (J Med Chem, 2008).
pIC50: −log10 of the molar value.

How the values were obtained:
[1] = Binding affinity to biotinylated mouse CD22-human IgG1 chimeric protein expressed in mouse J558LST6 cells by flow cytometry; format: cell-based
Procedure, shortened: (§1)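 IC50 from inhibition of CD22-Fc binding to alpha2,6-sialic acid on ST6GalI-transfected J558L mouse myeloma cells (J558LST6), incubated with CD22-Fc plus varied sialoside concentrations. Detection with Alexa Fluor 647-streptavidin, 30 min on ice, then flow cytometry. % binding = (A−B)/(C−B)×100 using MFI: A, sialoside sample; B, parent J558L; C, untreated J558LST6. IC50 taken as 50% binding inhibition; means of ≥3 independent determinations.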

B-cell receptor CD22 = target: T1, B-cell receptor CD22 (Homo sapiens, UniProt P20273); assay: Binding affinity to biotinylated human CD22-human IgG1 chimeric protein expressed in mouse J558LST6 cells by flow cytometry; format: cell-based; procedure, shortened: as §1
T1 sequence (P20273 whole entry): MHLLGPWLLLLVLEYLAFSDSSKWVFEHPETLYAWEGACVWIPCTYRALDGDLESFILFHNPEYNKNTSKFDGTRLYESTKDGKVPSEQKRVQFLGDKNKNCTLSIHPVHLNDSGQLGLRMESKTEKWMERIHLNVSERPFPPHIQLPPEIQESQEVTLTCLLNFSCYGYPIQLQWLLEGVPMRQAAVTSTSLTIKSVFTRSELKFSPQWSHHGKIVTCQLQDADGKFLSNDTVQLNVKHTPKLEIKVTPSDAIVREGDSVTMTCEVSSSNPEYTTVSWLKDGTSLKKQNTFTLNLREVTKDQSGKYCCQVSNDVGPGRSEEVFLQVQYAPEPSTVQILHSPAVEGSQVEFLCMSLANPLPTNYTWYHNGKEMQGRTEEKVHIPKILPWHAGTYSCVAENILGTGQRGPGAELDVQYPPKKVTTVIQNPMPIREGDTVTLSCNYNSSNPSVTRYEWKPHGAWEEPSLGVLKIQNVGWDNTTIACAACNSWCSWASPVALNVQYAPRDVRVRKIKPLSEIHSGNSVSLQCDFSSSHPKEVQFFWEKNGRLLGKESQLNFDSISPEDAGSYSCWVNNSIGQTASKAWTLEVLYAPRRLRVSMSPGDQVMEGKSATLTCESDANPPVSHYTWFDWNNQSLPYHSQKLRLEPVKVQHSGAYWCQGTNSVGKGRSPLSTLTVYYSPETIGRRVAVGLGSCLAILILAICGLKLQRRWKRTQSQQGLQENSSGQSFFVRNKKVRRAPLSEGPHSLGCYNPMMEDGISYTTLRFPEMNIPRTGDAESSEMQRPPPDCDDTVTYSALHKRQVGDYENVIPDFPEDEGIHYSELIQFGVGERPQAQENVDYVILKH

pIC50 [1]	pIC50 (B-cell receptor CD22)	Compound
3.79	3.94	COc1ccc(O[C@@H]2O[C@H](CO[C@]3(C(=O)O)C[C@H](O)[C@@H](NC(=O)CO)[C@H]([C@H](O)[C@H](O)CNC(=O)c4cc(Cl)ccc4O)O3)[C@H](O)[C@H](O)[C@H]2O)cc1
4.57	5.01	COc1ccc(O[C@@H]2O[C@H](CO[C@]3(C(=O)O)C[C@H](O)[C@@H](NC(=O)CO)[C@H]([C@H](O)[C@H](O)CNCc4ccc(-c5ccc(C)cc5)cc4)O3)[C@H](O)[C@H](O)[C@H]2O)cc1
5.21	5.43	COc1ccc(O[C@@H]2O[C@H](CO[C@]3(C(=O)O)C[C@H](O)[C@@H](NC(=O)CO)[C@H]([C@H](O)[C@H](O)CNC(=O)Cc4ccc(-c5ccccc5)cc4)O3)[C@H](O)[C@H](O)[C@H]2O)cc1
3.30	3.83	COc1ccc(O[C@@H]2O[C@H](CO[C@]3(C(=O)O)C[C@H](O)[C@@H](NC(=O)CO)[C@H]([C@H](O)[C@H](O)CO)O3)[C@H](O)[C@H](O)[C@H]2O)cc1
